Drawing on ChEMBL document CHEMBL1150157, “Five new steroidal saponins from Solanum chrysotrichum leaves and their antimycotic activity” (2002), this text covers MIC for seven compounds.

One may read the MIC as the least concentration at which growth counts as inhibited.

Values after ≈ are worked out from the molar mass of the structure shown.

Holding throughout (format): functional
The test system of one experiment is Aspergillus niger. Kind of experiment: Antimicrobial activity against Aspergillus niger ATCC 10335 after 48 hrs by agar dilution method. Conditions: ATCC 10335, 48 h. The essentials:
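A. niger maintained on potato dextrose agar at 27 °C. Tested by agar dilution on Sabouraud glucose agar with 2-fold serial DMSO dilutions of pure compounds (400–3.125 µg/mL) added to the medium, final DMSO ≤2%. Inoculum was 10^6 spores/mL, hemocytometer-counted, applied by 0.010 mL loop. Incubation at 29 °C for 48 h, in triplicate. MIC was the lowest concentration preventing visible growth.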
In general terms: Agar dilution tests growth on a series of plates holding different concentrations.

The next experiment has as its system Candida albicans. Kind of experiment: Antimicrobial activity against Candida albicans ATCC 10231 after 24 hrs by agar dilution method. The essentials: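 C. albicans kept on Sabouraud glucose agar, which also served as the assay medium. Pure compounds in DMSO were diluted 2-fold serially (400–3.125 µg/mL) into the agar, final DMSO ≤2%. An inoculum of 10^5 cells/mL (hemocytometer) was spotted with a 0.010 mL calibrated loop. Plates were held at 29 °C for 24 h, in triplicate. MIC was the lowest concentration inhibiting visible growth.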

The next experiment relates to Trichophyton rubrum. The experiment is described as follows: Antimicrobial activity against Trichophyton rubrum ATCC 28188 after 72 hrs by agar dilution method. As to conditions: ATCC 28188, 72 h. The essentials: (§1)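 Dermatophytes maintained on potato dextrose agar at 27 °C. Assayed by agar dilution on Sabouraud glucose agar. Pure compounds in DMSO were serially diluted 2-fold (400–3.125 µg/mL) into the medium, with final DMSO ≤2%. Spots of 10^6 spores/mL (hemocytometer count) were applied with a 0.010 mL loop. Plates ran at 29 °C for 72 h, in triplicate. MIC was the lowest concentration with no visible growth.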

The test system of experiment [1] is Trichophyton mentagrophytes. Kind of experiment: Antimicrobial activity against Trichophyton mentagrophytes ATCC 28185 after 72 hrs by agar dilution method. As to conditions: ATCC 28185, 72 h. The essentials:
as §1

Regarding `C[C@@H]1CC[C@@]2(OC1)O[C@H]1C[C@H]3[C@@H]4C[C@H](O[C@@H]5O[C@H](C)[C@@H](O)[C@H](O[C@@H]6O[C@@H](C)[C@H](O)[C@@H](O)[C@H]6O)[C@H]5O)[C@H]5C[C@@H](O)CC[C@]5(C)[C@H]4CC[C@]3(C)[C@H]1[C@@H]2C`, the MIC against Aspergillus niger stood at 400 µg/mL (≈ 552 µM); in the experiment on Candida albicans (ATCC 10231, 24 h), 200 µg/mL (≈ 276 µM); against Trichophyton rubrum it was 50 µg/mL (≈ 69 µM); in experiment [1], 200 µg/mL (≈ 276 µM).
Regarding `Clc1ccc(COC(Cn2ccnc2)c2ccc(Cl)cc2Cl)c(Cl)c1` (centres undefined) [MICONAZOLE], the MIC in the experiment with Aspergillus niger came to 8 µg/mL (≈ 19.2 µM); against Trichophyton rubrum, 4 µg/mL (≈ 9.61 µM); in experiment [1], 4 µg/mL (≈ 9.61 µM).
Turning to `C[C@@H]1CC[C@@]2(OC1)O[C@H]1C[C@H]3[C@@H]4C[C@H](O[C@@H]5OC[C@@H](O)[C@H](O)[C@H]5O)[C@H]5C[C@@H](O)CC[C@]5(C)[C@H]4CC[C@]3(C)[C@H]1[C@@H]2C`, the MIC in the experiment with Aspergillus niger was over 400 µg/mL; against Candida albicans (ATCC 10231, 24 h), 200 µg/mL (≈ 354 µM); in the experiment on Trichophyton rubrum it was 100 µg/mL (≈ 177 µM); in experiment [1], 100 µg/mL (≈ 177 µM).
As to `C[C@@H]1CC[C@@]2(OC1)O[C@H]1C[C@H]3[C@@H]4C[C@H](O[C@@H]5O[C@H](C)[C@@H](O)[C@H](O)[C@H]5O)[C@H]5C[C@@H](O)CC[C@]5(C)[C@H]4CC[C@]3(C)[C@H]1[C@@H]2C`, the MIC with Aspergillus niger is over 400 µg/mL; in the experiment with Candida albicans (ATCC 10231, 24 h), 200 µg/mL (≈ 346 µM); in the experiment with Trichophyton rubrum, 50 µg/mL (≈ 86.4 µM); in experiment [1] it was 25 µg/mL (≈ 43.2 µM).
The matching figures for `C[C@@H]1CC[C@@]2(OC1)O[C@H]1C[C@H]3[C@@H]4C[C@H](O[C@@H]5O[C@H](C)[C@@H](O)[C@H](O[C@@H]6OC[C@@H](O)[C@H](O)[C@H]6O)[C@H]5O)[C@H]5C[C@@H](O)CC[C@]5(C)[C@H]4CC[C@]3(C)[C@H]1[C@@H]2C`: 100 µg/mL (≈ 141 µM), 200 µg/mL (≈ 281 µM), 12.5 µg/mL (≈ 17.6 µM) and 12.5 µg/mL (≈ 17.6 µM).
For NYSTATIN, in the experiment with Candida albicans, the MIC stood at 8 µg/mL.
Turning to `C[C@H]1CO[C@@]2(O[C@H]3C[C@H]4[C@@H]5C[C@H](O[C@@H]6O[C@H](C)[C@@H](O)[C@H](O[C@@H]7O[C@@H](C)[C@H](O)[C@@H](O)[C@H]7O)[C@H]6O)[C@H]6C[C@@H](O)CC[C@]6(C)[C@H]5CC[C@]4(C)[C@H]3[C@@H]2C)[C@@H](O)C1`, the minimum inhibitory concentration (MIC) in the experiment with Aspergillus niger came out at 200 µg/mL (≈ 270 µM); against Candida albicans (ATCC 10231, 24 h), 200 µg/mL (≈ 270 µM); against Trichophyton rubrum, 200 µg/mL (≈ 270 µM); in experiment [1], 200 µg/mL (≈ 270 µM).
